The results in this text go back to ChEMBL document CHEMBL1137497, “4-arylcyclohexylalanine analogs as potent, selective, and orally active inhibitors of dipeptidyl peptidase IV” (Bioorg Med Chem Lett, 2007).

The target in one data set is Dipeptidyl peptidase 8 (Homo sapiens, UniProt Q6V1X1). In words: Inhibition of human DPP8.
Data set [1] can be described thus: Plasma clearance in rat at 1 mg/kg, iv or 2 mg/kg, po. Type of data set: ADME, organism-based. Summed up:
(§1)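 Pharmacokinetic parameters derived by noncompartmental analysis.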

Data set [2] concerns Mus musculus. In words: Reduction in glucose excursion in mouse at 0.1 mg/kg, po administered 60 mins prior to dextrose challenge by oral glucose tolerance test. It is filed as functional. Also on record: scale not given: the % may be the effect or the level left. Summed up:
(§2)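 Single oral dose given 60 min before an oral dextrose challenge. Blood glucose was monitored, and glucose excursion was expressed as percent reduction relative to vehicle-dosed controls.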

Data set [3] is described as follows: Oral bioavailability in rat at 2 mg/kg. Type of data set: ADME, organism-based. The following applies: in vivo. The method in brief:
as §1

The target in another data set is Dipeptidyl peptidase 9 (Homo sapiens, UniProt Q86TI2). In words: Inhibition of human DPP9.
Sequence of Dipeptidyl peptidase 9 (Q86TI2 whole entry): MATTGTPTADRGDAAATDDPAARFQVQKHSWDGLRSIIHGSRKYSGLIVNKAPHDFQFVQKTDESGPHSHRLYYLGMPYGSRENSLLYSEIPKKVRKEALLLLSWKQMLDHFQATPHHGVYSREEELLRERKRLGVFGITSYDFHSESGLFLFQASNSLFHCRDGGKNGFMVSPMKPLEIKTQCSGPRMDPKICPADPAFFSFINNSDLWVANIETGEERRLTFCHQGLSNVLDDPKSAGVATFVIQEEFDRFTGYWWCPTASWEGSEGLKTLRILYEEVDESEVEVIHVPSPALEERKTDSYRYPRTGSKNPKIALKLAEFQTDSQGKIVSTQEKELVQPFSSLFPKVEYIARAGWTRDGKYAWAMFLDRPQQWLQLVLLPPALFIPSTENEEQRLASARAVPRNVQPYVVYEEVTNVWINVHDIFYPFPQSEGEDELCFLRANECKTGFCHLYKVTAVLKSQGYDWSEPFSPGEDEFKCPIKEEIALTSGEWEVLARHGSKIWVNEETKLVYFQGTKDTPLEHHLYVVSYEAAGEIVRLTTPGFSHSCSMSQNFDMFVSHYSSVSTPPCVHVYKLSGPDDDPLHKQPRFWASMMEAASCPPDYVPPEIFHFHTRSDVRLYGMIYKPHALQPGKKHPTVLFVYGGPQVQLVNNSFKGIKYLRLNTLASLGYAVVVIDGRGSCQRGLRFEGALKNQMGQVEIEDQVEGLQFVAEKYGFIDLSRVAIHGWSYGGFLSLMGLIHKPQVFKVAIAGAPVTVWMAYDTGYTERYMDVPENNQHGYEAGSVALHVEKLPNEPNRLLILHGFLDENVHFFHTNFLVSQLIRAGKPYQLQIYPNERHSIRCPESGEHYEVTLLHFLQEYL
The target of data set [4] is Voltage-gated inwardly rectifying potassium channel KCNH2 (Homo sapiens, UniProt Q12809). Description: Inhibition of human ERG.
Sequence of Voltage-gated inwardly rectifying potassium channel KCNH2 (Q12809 whole entry): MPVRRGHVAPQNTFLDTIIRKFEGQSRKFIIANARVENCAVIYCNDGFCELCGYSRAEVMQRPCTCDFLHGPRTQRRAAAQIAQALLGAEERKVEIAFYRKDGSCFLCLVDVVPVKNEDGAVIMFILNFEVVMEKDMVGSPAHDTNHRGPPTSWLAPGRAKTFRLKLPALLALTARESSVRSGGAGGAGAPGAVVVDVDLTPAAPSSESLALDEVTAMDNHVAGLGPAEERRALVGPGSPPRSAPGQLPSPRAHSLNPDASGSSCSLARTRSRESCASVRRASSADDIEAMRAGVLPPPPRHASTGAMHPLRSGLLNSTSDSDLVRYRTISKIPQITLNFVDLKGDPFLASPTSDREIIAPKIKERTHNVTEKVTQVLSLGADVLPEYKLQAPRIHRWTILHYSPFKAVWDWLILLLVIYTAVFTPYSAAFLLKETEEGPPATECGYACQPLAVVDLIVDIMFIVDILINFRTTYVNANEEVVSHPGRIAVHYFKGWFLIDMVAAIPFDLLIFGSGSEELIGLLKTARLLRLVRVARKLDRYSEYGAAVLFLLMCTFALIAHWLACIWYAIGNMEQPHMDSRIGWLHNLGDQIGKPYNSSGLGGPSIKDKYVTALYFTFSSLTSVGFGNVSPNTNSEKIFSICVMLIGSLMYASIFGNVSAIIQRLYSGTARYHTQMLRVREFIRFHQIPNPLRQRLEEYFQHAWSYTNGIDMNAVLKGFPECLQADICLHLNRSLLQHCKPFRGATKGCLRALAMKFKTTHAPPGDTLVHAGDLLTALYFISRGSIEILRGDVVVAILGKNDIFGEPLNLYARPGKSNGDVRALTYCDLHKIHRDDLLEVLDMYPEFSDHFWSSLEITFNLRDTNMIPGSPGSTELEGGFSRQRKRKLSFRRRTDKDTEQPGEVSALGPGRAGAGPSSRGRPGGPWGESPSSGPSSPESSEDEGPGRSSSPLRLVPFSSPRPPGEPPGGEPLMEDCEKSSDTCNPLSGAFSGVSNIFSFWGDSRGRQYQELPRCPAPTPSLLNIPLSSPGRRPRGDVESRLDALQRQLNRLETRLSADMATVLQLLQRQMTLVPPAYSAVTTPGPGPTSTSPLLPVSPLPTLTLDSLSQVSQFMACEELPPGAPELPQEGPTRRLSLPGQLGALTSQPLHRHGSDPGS
Data set [5] is described as follows: Half life in rat. Type of data set: ADME, organism-based. The note with it: in vivo.
Data set [6] in a line: Oral bioavailability in rat. It is filed as ADME, organism-based. The note with it: in vivo.
Data set [7] in a line: Plasma clearance in rat. It is filed as ADME, organism-based.
A short description of data set [8]: AUC in rat at 2 mg/kg, po. The arrangement: dose 2 mg/kg, route oral. Type of data set: ADME, organism-based. The note with it: plasma. The method in brief: as §1
Data set [9] is described as follows: Cmax in rat at 1 mg/kg, iv or 2 mg/kg, po. The note with it: in vivo. Type of data set: ADME, organism-based. Summed up:
as §1

Data set [10] can be described thus: Half life in rat at 1 mg/kg, iv or 2 mg/kg, po. It is filed as ADME, organism-based. The following applies: in vivo. The method in brief:
as §1

The subject of another data set is Canis familiaris. Description: AUC in dog at 0.5 mg/kg, po. Type of data set: ADME, organism-based, Canis lupus familiaris, Plasma. Also on record: dose 0.5 mg/kg, route oral. The following applies: in vivo. The method in brief: as §1
A short description of data set [11]: Cmax in dog at 0.5 mg/kg, po. It is filed as ADME, organism-based, Canis lupus familiaris. The arrangement: dose 0.5 mg/kg, route oral. The following applies: in vivo. The method in brief: as §1
The nature of data set [12]: Half life in dog at 0.5 mg/kg, po. Type of data set: ADME, organism-based, Canis lupus familiaris. Also on record: dose 0.5 mg/kg, route oral. The following applies: in vivo. The method in brief:
as §1

A short description of data set [13]: Oral bioavailability in dog at 0.5 mg/kg. The note with it: in vivo. Type of data set: ADME, organism-based, Canis lupus familiaris. The method in brief:
as §1

A short description of data set [14]: AUC in rhesus monkey at 2 mg/kg, po. Type of data set: ADME, organism-based, Macaca mulatta. The arrangement: dose 2 mg/kg, route oral. The note with it: plasma. The method in brief:
as §1

Data set [15] is described as follows: Plasma clearance in rhesus monkey at 1 mg/kg, iv or 2 mg/kg, po. It is filed as ADME, organism-based, Macaca mulatta. Summed up:
as §1

Data set [16] can be described thus: Cmax in rhesus monkey at 1 mg/kg, iv or 2 mg/kg, po. Type of data set: ADME, organism-based, Macaca mulatta. The note with it: in vivo. The method in brief: as §1
Data set [17] can be described thus: Half life in rhesus monkey at 1 mg/kg, iv or 2 mg/kg, po. The note with it: in vivo. Type of data set: ADME, organism-based, Macaca mulatta. The method in brief: as §1
Data set [18] is described as follows: Oral bioavailability in rhesus monkey at 2 mg/kg. Type of data set: ADME, organism-based, Macaca mulatta. The note with it: in vivo. The method in brief:
as §1

Data set [19] concerns Mus musculus. In words: Reduction in glucose excursion in mouse at 0.03 mg/kg, po administered 60 mins prior to dextrose challenge by oral glucose tolerance test. It is filed as functional. Also on record: scale not given: the % may be the effect or the level left. The method in brief: as §2

Sequence of Dipeptidyl peptidase 8 (Q6V1X1 whole entry): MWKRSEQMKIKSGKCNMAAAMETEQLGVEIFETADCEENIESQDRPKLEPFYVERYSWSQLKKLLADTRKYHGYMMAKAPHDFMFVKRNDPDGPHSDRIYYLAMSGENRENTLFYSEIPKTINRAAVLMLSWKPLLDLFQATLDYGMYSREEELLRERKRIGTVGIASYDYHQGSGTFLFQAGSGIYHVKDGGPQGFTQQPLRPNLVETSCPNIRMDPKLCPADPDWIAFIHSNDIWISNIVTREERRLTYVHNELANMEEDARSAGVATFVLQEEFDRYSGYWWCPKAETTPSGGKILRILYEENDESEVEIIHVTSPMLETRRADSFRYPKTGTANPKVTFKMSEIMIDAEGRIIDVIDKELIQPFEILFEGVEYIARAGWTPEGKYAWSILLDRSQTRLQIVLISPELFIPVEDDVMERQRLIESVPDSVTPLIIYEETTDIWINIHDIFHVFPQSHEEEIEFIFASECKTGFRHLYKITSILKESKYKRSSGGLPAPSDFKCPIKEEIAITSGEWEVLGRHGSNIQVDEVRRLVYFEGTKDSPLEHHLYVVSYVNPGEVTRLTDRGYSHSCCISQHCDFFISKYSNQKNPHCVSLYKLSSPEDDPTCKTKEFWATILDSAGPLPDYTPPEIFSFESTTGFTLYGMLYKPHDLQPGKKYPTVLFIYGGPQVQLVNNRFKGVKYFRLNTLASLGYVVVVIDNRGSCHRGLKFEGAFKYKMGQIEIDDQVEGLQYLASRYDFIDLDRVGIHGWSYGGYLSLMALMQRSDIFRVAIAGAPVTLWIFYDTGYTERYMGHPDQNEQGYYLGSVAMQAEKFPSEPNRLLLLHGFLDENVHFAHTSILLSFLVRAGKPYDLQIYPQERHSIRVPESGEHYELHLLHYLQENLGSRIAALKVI

In turn, `COc1cc([C@H]2CC[C@@H]([C@H](C(=O)N(C)C)[C@H](N)C(=O)N3CCC(F)(F)C3)CC2)nc(OC)n1` showed a half-inhibitory concentration (IC50) at Dipeptidyl peptidase 8 of over 100 µM.

In turn, `COc1cc([C@H]2CC[C@H]([C@H](C(=O)N(C)C)[C@H](N)C(=O)N3CCC(F)(F)C3)CC2)nc(OC)n1` returned an IC50 against Dipeptidyl peptidase 8 of over 100 µM.

In [1], `CN(C)C(=O)[C@@H](c1ccc(-c2ccc(F)cc2)cc1)[C@H](N)C(=O)N1CC[C@H](F)C1` displayed a clearance of 0.288 L/h/kg. This compound also yielded an Activity with Mus musculus [2] of 21%.

`C[C@@H](c1ccc(-c2ccc(F)cc2)cc1)[C@H](N)C(=O)N1CC[C@H](F)C1` returned a clearance in [1] of 0.516 L/h/kg. Besides, in data set [3], the bioavailability is 85%.

For the compound `CN(C)C(=O)[C@@H](c1ccc(-c2ccc3ncnn3c2)cc1)[C@H](N)C(=O)N1CC[C@H](F)C1`, the clearance in data set [1] was found to be 0.42 L/h/kg.

`CC(=O)N[C@H]1CC[C@H]([C@H](C)[C@H](N)C(=O)N2CC[C@H](F)C2)CC1`: the IC50 (on Dipeptidyl peptidase 9; in data set [4]) was over 100 µM throughout. Moreover, in [1], the clearance came to 2.52 L/h/kg. In data set [3], the bioavailability was found to be 56%. This compound also returned an Activity in the data set on Mus musculus [2] of 26%.

As to `CN(C)C(=O)[C@@H]([C@H]1CC[C@H](c2cccc3ncnn32)CC1)[C@H](N)C(=O)N1CCC(F)(F)C1`, the half-life in data set [5] is 2.9 h. This compound gave a bioavailability in [6] of 98%. In addition, the clearance in data set [7] came out at 2.4 L/h/kg.

The compound `CN(C)C(=O)[C@@H]([C@H]1CC[C@H](c2cccc3ncnn32)CC1)[C@H](N)C(=O)N1CC[C@H](F)C1` had a half-life in [5] of 0.54 h. In data set [6], this compound registered a bioavailability of 31%.

The compound `CN(C)C(=O)[C@@H]([C@H]1CC[C@H](c2ccc3ncnn3c2)CC1)[C@H](N)C(=O)N1CCC(F)(F)C1` gave an IC50 in data set [4] of over 90 µM. The area under the curve (AUC) in data set [8] amounted to 4.4 µM·h; in the data set with Canis familiaris, 46 µM·h; in data set [14], 6.5 µM·h. Further, the clearance stood at 0.318 L/h/kg in data set [1] and 0.336 L/h/kg in [15]. Further, the bioavailability in [3] came to 63%; in [13], 100%; in data set [18], 97%. Also, the Cmax came to 3.3 µM in [9], 16 µM in [11] and 2.8 µM in data set [16]. Besides, the figures for the half-life in data set [10], in data set [12] and in [17] were 4.1 h, 3.9 h and 4.1 h, respectively. The compound also gave an Activity in the data set with Mus musculus [19] of 23%.
